ChEMBL document CHEMBL2321800, “Design and synthesis of new bifunctional sigma-1 selective ligands with antioxidant activity” (J Med Chem, 2013)
Calls of active or inactive are those of the source.

What was measured:
[1] = Displacement of [3H]DTG from sigma2 receptor in guinea pig brain membrane after 120 mins by liquid scintillation counting analysis; assay type: cell membranes, Cavia porcellus
In short: (§1)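 Guinea pig brain membranes with 3 nM [3H]DTG (Kd 11 nM) plus 400 nM (+)-SKF10,047 to mask sigma1 sites. Nonspecific binding with 5 µM DTG. 50 mM Tris-HCl pH 8.0, 120 min at room temperature. Filtration, scintillation counting, Ki computed; three determinations. Ratio taken from sigma2 and sigma1 Ki values.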

Cavia porcellus = species on record: Cavia porcellus; assay: Selectivity ratio of Ki for guinea pig sigma2 receptor to Ki for guinea pig sigma1 receptor; in short: as §1
[2] = molecular target: Sigma non-opioid intracellular receptor 1 (Cavia porcellus, UniProt Q60492); assay: Displacement of [3H]-(+)-pentazocine from sigma1 receptor in guinea pig brain membrane after 150 mins by liquid scintillation counting analysis; assay type: cell membranes
Rattus norvegicus [3] = assay: Reduction of (-)-U50488H-induced basal tail flick latency in Sprague-Dawley rat at 1 mg/kg, sc after 30 to 90 mins by radiant heat tail flick test; assay type: functional, organism-based; set-up: dose 1 mg/kg
In short: (§2)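 Male Sprague-Dawley rats (180-200 g), habituated the day before; radiant heat (infrared) aimed at lower third of tail, 25±1 °C. Basal latency 3-4 s, mean of three readings at 5 min intervals; 10 s cut-off. Drugs sc; tail-flick latency read 30, 45, 60, 75 and 90 min after injection. n=8-10, mean ± SD, two-way ANOVA with Duncan post-hoc.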

Rattus norvegicus [4] = species on record: Rattus norvegicus; assay: Antioxidant activity in rat brain mitochondria assessed as restoration of Ca2+/phosphate induced sulfhydryl group oxidation at 50 uM after 15 mins by mitochondrial thiol oxidation assay; assay type: functional
In short: (§3)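 After 15 min under swelling conditions (1 mg/ml; Ca2+ 50 µM liver, 100 µM brain; succinate/rotenone, 1 mM phosphate, 20 °C), mitochondria were pelleted and solubilized in pH 8.3 EDTA/Tris/1% SDS with DTNB. Thiols read at 412 nm and given as percent reduced SH groups. Five independent experiments; ANOVA and Student's t-test.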

Rattus norvegicus [5] = species on record: Rattus norvegicus; assay: Antioxidant activity in rat brain mitochondria assessed as inhibition of Ca2+/phosphate induced mitochondrial permeability transition at 25 to 50 uM by spectrophotometry; assay type: functional
In short: (§4)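 Mitochondria from rat liver (50 µM Ca2+) or cerebral cortex (Ficoll-purified; 100 µM Ca2+) at 1 mg protein/ml, 20 °C, in 200 mM sucrose, 10 mM HEPES pH 7.4, 5 mM succinate, 1 mM phosphate, 1.25 µM rotenone. Swelling followed as fall in apparent absorbance at 540 nm. Five runs.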

Rattus norvegicus [6] = species on record: Rattus norvegicus; assay: Antioxidant activity in rat liver mitochondria assessed as restoration of Ca2+/phosphate induced sulfhydryl group oxidation at 25 to 50 uM after 15 mins by mitochondrial thiol oxidation assay; assay type: functional; in short: as §3
Rattus norvegicus [7] = species on record: Rattus norvegicus; assay: Antioxidant activity in rat liver mitochondria assessed as inhibition of Ca2+/phosphate induced mitochondrial swelling at 50 uM by spectrophotometry; assay type: functional; in short: as §4
Rattus norvegicus [8] = species on record: Rattus norvegicus; assay: Antioxidant activity in rat liver mitochondria assessed as inhibition of Ca2+/phosphate induced mitochondrial swelling at 25 uM by spectrophotometry; assay type: functional; in short: as §4
Rattus norvegicus [9] = assay: Antinociceptive activity in Sprague-Dawley rat assessed as basal tail flick latency at 1 mg/kg, sc by radiant heat tail flick test; assay type: functional, organism-based; set-up: dose 1 mg/kg; in short: as §2
Rattus norvegicus [10] = species on record: Rattus norvegicus; assay: Antioxidant activity in rat brain mitochondria assessed as inhibition of Ca2+/phosphate induced mitochondrial swelling by spectrophotometry; assay type: functional
Rattus norvegicus [11] = species on record: Rattus norvegicus; assay: Antioxidant activity in rat brain mitochondria assessed as restoration of Ca2+/phosphate induced sulfhydryl group oxidation at 3 mM after 15 mins by mitochondrial thiol oxidation assay; assay type: functional; in short: as §3
Rattus norvegicus [12] = species on record: Rattus norvegicus; assay: Antioxidant activity in rat liver mitochondria assessed as restoration of Ca2+/phosphate induced sulfhydryl group oxidation at 3 mM after 15 mins by mitochondrial thiol oxidation assay; assay type: functional; in short: as §3

Chain of Sigma non-opioid intracellular receptor 1 (Q60492 whole entry): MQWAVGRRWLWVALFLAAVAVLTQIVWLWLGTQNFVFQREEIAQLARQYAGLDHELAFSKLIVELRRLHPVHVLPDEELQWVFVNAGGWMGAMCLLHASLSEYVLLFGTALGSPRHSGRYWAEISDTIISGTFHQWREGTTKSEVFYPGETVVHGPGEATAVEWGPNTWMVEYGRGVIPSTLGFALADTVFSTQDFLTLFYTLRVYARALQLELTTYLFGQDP

SMILES | Ki [1] | Ratio Ki (Cavia porcellus) | Ki [2] | other results
O=C(CCCCC1CCSS1)OC1CCN(CC2CCCCC2)CC1 (stereo not given) | 14 nM | 12.3 | 1.14 nM | 
O=C(CCCCC1CCSS1)N1CCN(Cc2ccccc2)CC1 (stereo not given) | 637 nM | 354 | 1.8 nM | 
Nc1ncnc2c1ncn2[C@@H]1O[C@H](COP(=O)(O)OP(=O)(O)O)[C@@H](O)[C@H]1O |  |  |  | inhibition (Rattus norvegicus [10]): Active; inhibition (Rattus norvegicus [7]): Active
OC[C@@H](O)[C@@H](S)CS |  |  |  | Activity (Rattus norvegicus [11]): Active; inhibition (Rattus norvegicus [10]): inactive; Activity (Rattus norvegicus [12]): Active; inhibition (Rattus norvegicus [7]): Active

More lines, in order of falling Ki [1], values ahead:

Ki [1] | Ratio Ki (Cavia porcellus) | Ki [2] | SMILES | other results
21000 nM | 183 | 115 nM | CN1CCN(C(=O)CCCCC2CCSS2)CC1 (stereo not given) | 
2300 nM | 414 | 5.56 nM | O=C(CCCCC1CCSS1)OC1CCN(Cc2ccccc2)CC1 (stereo not given) | Activity (Rattus norvegicus [3]): Active; Activity (Rattus norvegicus [4]): Active; inhibition (Rattus norvegicus [5]): Active; Activity (Rattus norvegicus [6]): Active; inhibition (Rattus norvegicus [7]): Active; inhibition (Rattus norvegicus [8]): Active; Activity (Rattus norvegicus [9]): inactive
209 nM | 24.8 | 8.4 nM | O=C(CCCCC1CCSS1)N1CCN(CCc2ccccc2)CC1 (stereo not given) | 
160 nM | 11.8 | 13.5 nM | O=C(CCCCC1CCSS1)OC1CCN(CCc2ccccc2)CC1 (stereo not given) | 
101 nM | 3.9 | 25.7 nM | O=C(CCCCC1CCSS1)OC1CCN(CCCc2ccccc2)CC1 (stereo not given) | 
91.6 nM | 9.16 | 10 nM | O=C(CCCCC1CCSS1)N1CCN(CCCc2ccccc2)CC1 (stereo not given) | 
11.2 nM | 28 | 0.4 nM | O=C(CCCCC1CCSS1)N1CCN(C2CCCCC2)CC1 (stereo not given) | 
